In ChEMBL document CHEMBL4831495, “Discovery of novel BCR-ABL PROTACs based on the cereblon E3 ligase design, synthesis, and biological evaluation” (Eur J Med Chem, 2021):
Blank lines part the entries; values can stand above or below the molecule they belong to. Calls of active or inactive are those of the source. The rule behind the calls is not given here.

Assays:
[1] = system: K562; assay: Antiproliferative activity against human K562 cells assessed as cell growth inhibition measured after 48 hrs by CCK8 assay; type: functional, cell-based; conditions: K562, 48 h
Procedure, shortened: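 Cells were seeded at 3000-20,000 per well and given 3-fold serial dilutions of compound in medium. After 2 days at 37 °C in 5% CO2, CCK-8 reagent was added for 2-4 h and absorbance was read at 450 nm.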

[2] = target: T1, Protein cereblon/Tyrosine-protein kinase ABL1/Breakpoint cluster region protein (Homo sapiens, UniProt P00519+P11274+Q96SW2); assay: PROTAC activity at CRBN/Bcr-Abl in human K562 cells assessed as degrading activity by Western blotting analysis; type: cell-based
Target sequence in this assay (P00519 whole entry): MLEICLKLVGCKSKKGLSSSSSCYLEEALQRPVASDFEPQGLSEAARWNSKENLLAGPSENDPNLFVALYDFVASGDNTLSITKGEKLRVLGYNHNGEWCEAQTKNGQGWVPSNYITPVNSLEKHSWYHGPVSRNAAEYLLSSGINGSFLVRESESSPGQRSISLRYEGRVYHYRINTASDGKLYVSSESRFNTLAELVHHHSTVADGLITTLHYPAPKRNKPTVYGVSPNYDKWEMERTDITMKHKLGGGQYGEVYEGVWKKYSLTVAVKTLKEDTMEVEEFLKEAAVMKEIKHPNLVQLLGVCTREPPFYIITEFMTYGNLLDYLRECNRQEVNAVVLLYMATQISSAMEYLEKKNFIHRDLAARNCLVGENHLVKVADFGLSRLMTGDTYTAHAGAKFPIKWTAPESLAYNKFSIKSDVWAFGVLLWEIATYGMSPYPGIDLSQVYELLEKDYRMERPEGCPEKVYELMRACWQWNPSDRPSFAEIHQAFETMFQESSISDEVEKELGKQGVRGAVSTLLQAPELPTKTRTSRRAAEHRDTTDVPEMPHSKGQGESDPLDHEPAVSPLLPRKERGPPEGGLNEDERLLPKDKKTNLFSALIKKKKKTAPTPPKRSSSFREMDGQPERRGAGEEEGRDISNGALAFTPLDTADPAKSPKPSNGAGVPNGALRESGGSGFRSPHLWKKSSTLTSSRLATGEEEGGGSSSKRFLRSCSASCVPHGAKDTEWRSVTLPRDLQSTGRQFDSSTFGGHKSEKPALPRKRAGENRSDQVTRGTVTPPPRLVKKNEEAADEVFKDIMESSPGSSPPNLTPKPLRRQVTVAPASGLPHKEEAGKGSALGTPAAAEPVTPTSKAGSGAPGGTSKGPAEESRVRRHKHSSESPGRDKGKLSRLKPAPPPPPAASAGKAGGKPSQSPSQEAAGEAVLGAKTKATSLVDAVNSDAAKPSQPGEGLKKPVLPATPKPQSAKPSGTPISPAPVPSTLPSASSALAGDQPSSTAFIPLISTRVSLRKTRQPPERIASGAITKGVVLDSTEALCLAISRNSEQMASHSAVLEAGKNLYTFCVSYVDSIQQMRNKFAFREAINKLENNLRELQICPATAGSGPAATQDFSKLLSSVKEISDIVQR
Target sequence in this assay (P11274 whole entry): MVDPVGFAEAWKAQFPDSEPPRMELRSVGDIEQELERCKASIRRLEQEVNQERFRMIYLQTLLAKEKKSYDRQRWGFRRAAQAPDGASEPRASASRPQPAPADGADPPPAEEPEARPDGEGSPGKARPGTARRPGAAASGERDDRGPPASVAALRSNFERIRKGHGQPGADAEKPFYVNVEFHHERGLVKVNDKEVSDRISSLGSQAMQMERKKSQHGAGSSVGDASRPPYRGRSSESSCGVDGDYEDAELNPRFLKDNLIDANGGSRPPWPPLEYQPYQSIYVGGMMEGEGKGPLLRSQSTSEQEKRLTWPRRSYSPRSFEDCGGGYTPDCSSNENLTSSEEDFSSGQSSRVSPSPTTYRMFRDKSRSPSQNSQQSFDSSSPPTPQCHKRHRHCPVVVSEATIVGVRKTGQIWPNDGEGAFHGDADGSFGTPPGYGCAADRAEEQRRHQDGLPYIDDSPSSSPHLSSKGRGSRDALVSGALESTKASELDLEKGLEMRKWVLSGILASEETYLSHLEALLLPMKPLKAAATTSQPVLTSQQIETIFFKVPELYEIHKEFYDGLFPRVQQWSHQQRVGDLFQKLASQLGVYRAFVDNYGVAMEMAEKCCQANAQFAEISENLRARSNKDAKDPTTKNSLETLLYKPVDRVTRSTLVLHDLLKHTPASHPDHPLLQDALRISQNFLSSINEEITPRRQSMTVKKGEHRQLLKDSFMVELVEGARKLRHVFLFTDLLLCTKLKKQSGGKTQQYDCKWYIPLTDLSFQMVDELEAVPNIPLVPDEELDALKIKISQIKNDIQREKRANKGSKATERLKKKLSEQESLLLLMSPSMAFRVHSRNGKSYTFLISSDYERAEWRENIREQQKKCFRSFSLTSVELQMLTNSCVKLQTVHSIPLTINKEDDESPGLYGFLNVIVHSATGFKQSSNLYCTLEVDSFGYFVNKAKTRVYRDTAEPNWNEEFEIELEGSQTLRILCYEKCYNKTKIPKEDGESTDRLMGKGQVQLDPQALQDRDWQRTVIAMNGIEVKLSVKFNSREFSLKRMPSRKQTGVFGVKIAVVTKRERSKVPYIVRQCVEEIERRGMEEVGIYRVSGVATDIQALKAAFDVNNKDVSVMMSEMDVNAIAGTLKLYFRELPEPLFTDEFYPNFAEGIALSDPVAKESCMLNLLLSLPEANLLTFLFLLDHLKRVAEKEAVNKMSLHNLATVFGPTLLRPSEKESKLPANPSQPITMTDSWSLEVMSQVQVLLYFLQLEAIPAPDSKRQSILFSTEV
Target sequence in this assay (Q96SW2 whole entry): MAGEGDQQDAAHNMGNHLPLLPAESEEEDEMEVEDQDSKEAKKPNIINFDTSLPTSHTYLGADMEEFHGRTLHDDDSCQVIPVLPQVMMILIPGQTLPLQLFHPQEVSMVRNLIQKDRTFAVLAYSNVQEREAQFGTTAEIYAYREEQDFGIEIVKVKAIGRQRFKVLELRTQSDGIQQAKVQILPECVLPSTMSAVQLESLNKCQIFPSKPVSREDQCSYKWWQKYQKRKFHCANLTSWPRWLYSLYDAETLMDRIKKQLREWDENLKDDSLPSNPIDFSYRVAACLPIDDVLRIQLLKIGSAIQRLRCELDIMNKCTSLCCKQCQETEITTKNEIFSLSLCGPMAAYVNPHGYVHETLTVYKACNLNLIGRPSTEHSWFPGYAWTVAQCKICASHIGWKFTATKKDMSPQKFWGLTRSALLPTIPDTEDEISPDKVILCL

[3] = Half life in Wistar rat at 2 mg/kg, iv by LC-MS/MS analysis; type: ADME, organism-based; conditions: in vivo
Procedure, shortened: (§1)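 Single intravenous dose of 2 mg/kg into the femoral vein of female Wistar rats, given as a solution in NMP/PEG200 (1:9, v/v). Plasma was collected by sublingual vein bleeding at 0.083, 0.25, 0.5, 1, 2, 4, 6, 8, 12 and 24 h from one group of rats (n = 3). Samples were extracted and quantified by LC-MS/MS, LOQ 2.5 ng/mL.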

[4] = Tmax in Wistar rat at 2 mg/kg, iv by LC-MS/MS analysis; type: ADME, organism-based; conditions: in vivo; procedure, shortened: as §1
[5] = Cmax in Wistar rat at 2 mg/kg, iv by LC-MS/MS analysis; type: ADME, organism-based; set-up: route intravenous, dose 2 mg/kg; conditions: in vivo; procedure, shortened: as §1
[6] = AUC (0 to t) in Wistar rat at 2 mg/kg, iv by LC-MS/MS analysis; type: ADME, organism-based; set-up: dose 2 mg/kg; conditions: in vivo; procedure, shortened: as §1
[7] = MRT (0 to t) in Wistar rat at 2 mg/kg, iv by LC-MS/MS analysis; type: ADME, organism-based; conditions: in vivo; procedure, shortened: as §1
[8] = Apparent volume of distribution during steady state in Wistar rat at 2 mg/kg, iv by LC-MS/MS analysis; type: ADME, organism-based; conditions: in vivo, read-out: Vdss; procedure, shortened: as §1
[9] = Apparent volume of distribution during terminal state in Wistar rat at 2 mg/kg, iv by LC-MS/MS analysis; type: ADME, organism-based; conditions: in vivo, read-out: Vz; procedure, shortened: as §1
[10] = Clearance in Wistar rat at 2 mg/kg, iv by LC-MS/MS analysis; type: ADME, organism-based; conditions: in vivo; procedure, shortened: as §1
[11] = target: T1, Protein cereblon/Tyrosine-protein kinase ABL1/Breakpoint cluster region protein; assay: PROTAC activity at CRBN/Bcr-Abl in human K562 cells assessed as reduction in STAT5 level after 16 hrs by Western blotting analysis; type: cell-based
Procedure, shortened: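 K562 cells were plated at 3 × 10^5 cells/mL and treated with graded concentrations for 16 h. Lysates in 1× SDS buffer with protease inhibitors were quantified by Bradford assay. Western blots were probed with antibodies against Stat5, phospho-Stat5 (Tyr694) and […], among others.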

[12] = target: T1, Protein cereblon/Tyrosine-protein kinase ABL1/Breakpoint cluster region protein; assay: PROTAC activity at CRBN/Bcr-Abl in human K562 cells assessed as reduction in CRLK level after 16 hrs by Western blotting analysis; type: cell-based
[13] = target: T1, Protein cereblon/Tyrosine-protein kinase ABL1/Breakpoint cluster region protein; assay: PROTAC activity at CRBN/Bcr-Abl in human K562 cells assessed as reduction in Bcr-Abl level at 30 nM by Western blotting analysis; type: cell-based; conditions: time 0-24 hrs
[14] = target: T1, Protein cereblon/Tyrosine-protein kinase ABL1/Breakpoint cluster region protein; assay: PROTAC activity at CRBN/Bcr-Abl in human K562 cells assessed as reduction in Bcr-Abl level at 30 nM preincubated with proteasome inhibitor MG132 for 2 hrs and measured after 8 hrs by Western blotting analysis; type: cell-based
Procedure, shortened: (§2)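 K562 cells were pretreated for 2 h with MG132 ([…] as printed) or MLN4924 ([…] as printed), then exposed to degrader at 30 nM for 8 h. Cells were lysed in 1× SDS buffer with protease inhibitors, and protein was quantified by Bradford assay. BCR-ABL and c-ABL were detected by Western blot.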

[15] = target: T1, Protein cereblon/Tyrosine-protein kinase ABL1/Breakpoint cluster region protein; assay: PROTAC activity at CRBN/Bcr-Abl in human K562 cells assessed as reduction in C-Abl level at 30 nM preincubated with proteasome inhibitor MG132 for 2 hrs and measured after 8 hrs by Western blotting analysis; type: cell-based; procedure, shortened: as §2
[16] = target: T1, Protein cereblon/Tyrosine-protein kinase ABL1/Breakpoint cluster region protein; assay: PROTAC activity at CRBN/Bcr-Abl in human K562 cells assessed as reduction in Bcr-Abl level at 30 nM preincubated with NEDD8 inhibitor MLN4924 for 2 hrs and measured after 8 hrs by Western blotting analysis; type: cell-based; procedure, shortened: as §2
[17] = target: T1, Protein cereblon/Tyrosine-protein kinase ABL1/Breakpoint cluster region protein; assay: PROTAC activity at CRBN/Bcr-Abl in human K562 cells assessed as reduction in C-Abl level at 30 nM preincubated with NEDD8 inhibitor MLN4924 for 2 hrs and measured after 8 hrs by Western blotting analysis; type: cell-based; procedure, shortened: as §2
[18] = system: Protein cereblon/Tyrosine-protein kinase ABL1/Breakpoint cluster region protein (Homo sapiens), P00519+P11274+Q96SW2 [E255V]; assay: PROTAC activity at CRBN/BCR-ABL E255V mutant in human K562 cells assessed as degradation by Western blot analysis relative to control; type: cell-based
Procedure, shortened: (§3)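 Cells plated at 3 × 10^5 cells/mL and exposed to compounds at the indicated concentrations and times. Cells were then harvested, washed in cold PBS and lysed in 1× SDS buffer with protease inhibitor cocktail. Protein was quantified by detergent-compatible Bradford assay, and BCR-ABL was detected by Western blot with a c-ABL antibody.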

[19] = system: Protein cereblon/Tyrosine-protein kinase ABL1/Breakpoint cluster region protein (Homo sapiens), P00519+P11274+Q96SW2 [V299L]; assay: PROTAC activity at CRBN/BCR-ABL V299L mutant in human K562 cells assessed as degradation by Western blot analysis relative to control; type: cell-based; procedure, shortened: as §3
[20] = system: Protein cereblon/Tyrosine-protein kinase ABL1/Breakpoint cluster region protein (Homo sapiens), P00519+P11274+Q96SW2 [F317L]; assay: PROTAC activity at CRBN/BCR-ABL F317L mutant in human K562 cells assessed as degradation by Western blot analysis relative to control; type: cell-based; procedure, shortened: as §3
[21] = system: K562; assay: Antitumor activity against human K562 cells xenografted in NOD-SCID mouse assessed as tumor growth inhibition at 1 mg/kg, ip administered daily 10 days; type: functional; conditions: 240 h, time 10 day, read-out: TGI
Procedure, shortened: (§4)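 Mice carried K562-Luc xenografts, with 2 × 10^6 cells inoculated per mouse. Dosing began at a mean tumor volume of about 200 mm3. Drug in DMSO/PEG 400/40% hydroxypropyl-(1:3:6, vol/vol) was given ip once daily for 10 consecutive days at 1, 3 or 10 mg/kg. Calipers were used 2-3 times weekly, with V = L × W²/2, and TGI was calculated at day 10.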

[22] = system: K562; assay: Antitumor activity against human K562 cells xenografted in NOD-SCID mouse assessed as tumor growth inhibition at 3 mg/kg, ip administered daily 10 days; type: functional; conditions: 240 h, time 10 day, read-out: TGI; procedure, shortened: as §4
[23] = system: K562; assay: Antitumor activity against human K562 cells xenografted in NOD-SCID mouse assessed as tumor growth inhibition at 10 mg/kg, ip administered daily 10 days; type: functional; conditions: 240 h, time 10 day, read-out: TGI; procedure, shortened: as §4
[24] = Toxicity in NOD-SCID mouse xenografted with human K562 cells assessed as reduction in body weight at 100 mg/kg, ip measured on day 10; type: organism-based; conditions: in vivo
[25] = target: Protein cereblon/Proto-oncogene tyrosine-protein kinase Src (Homo sapiens) (UniProt P12931+Q96SW2); assay: PROTAC activity at CRBN/Src in human K562 cells assessed as Src degrading activity by Western blotting analysis; type: cell-based
[26] = target: Protein cereblon/Platelet-derived growth factor receptor beta (Homo sapiens) (UniProt P09619+Q96SW2); assay: PROTAC activity at CRBN/PDGFRbeta in human K562 cells assessed as PDGFRbeta degrading activity by Western blotting analysis; type: cell-based
Chain of Protein cereblon/Platelet-derived growth factor receptor beta (Homo sapiens) (P09619 whole entry, looked up): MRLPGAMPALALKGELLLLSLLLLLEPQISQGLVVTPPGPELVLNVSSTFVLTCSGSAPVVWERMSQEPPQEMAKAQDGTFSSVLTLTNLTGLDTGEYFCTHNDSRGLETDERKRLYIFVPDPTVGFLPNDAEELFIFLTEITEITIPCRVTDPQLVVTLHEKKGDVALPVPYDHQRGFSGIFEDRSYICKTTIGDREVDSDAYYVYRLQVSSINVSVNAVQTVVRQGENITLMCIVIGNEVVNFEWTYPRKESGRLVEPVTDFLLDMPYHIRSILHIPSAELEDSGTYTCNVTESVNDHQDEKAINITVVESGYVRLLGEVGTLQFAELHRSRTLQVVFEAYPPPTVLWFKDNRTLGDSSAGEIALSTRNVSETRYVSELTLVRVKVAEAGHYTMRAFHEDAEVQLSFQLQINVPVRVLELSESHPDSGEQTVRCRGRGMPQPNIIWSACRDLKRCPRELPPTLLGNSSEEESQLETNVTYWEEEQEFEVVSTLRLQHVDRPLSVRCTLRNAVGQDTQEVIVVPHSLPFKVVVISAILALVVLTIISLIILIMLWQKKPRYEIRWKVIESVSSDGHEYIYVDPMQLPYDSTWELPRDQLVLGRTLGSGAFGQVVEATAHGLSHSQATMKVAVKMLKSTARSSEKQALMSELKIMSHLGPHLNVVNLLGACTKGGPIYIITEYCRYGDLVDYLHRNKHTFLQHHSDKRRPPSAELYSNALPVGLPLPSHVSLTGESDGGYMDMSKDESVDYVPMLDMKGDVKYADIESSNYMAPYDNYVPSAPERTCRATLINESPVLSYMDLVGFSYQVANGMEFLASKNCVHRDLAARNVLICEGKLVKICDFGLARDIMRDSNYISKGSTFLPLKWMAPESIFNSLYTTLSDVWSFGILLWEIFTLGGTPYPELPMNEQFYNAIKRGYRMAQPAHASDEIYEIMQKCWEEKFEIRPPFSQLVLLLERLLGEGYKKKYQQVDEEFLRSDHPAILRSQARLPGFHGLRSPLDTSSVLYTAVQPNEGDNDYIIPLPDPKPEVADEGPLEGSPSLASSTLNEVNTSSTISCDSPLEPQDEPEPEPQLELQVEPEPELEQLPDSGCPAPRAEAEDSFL
Chain of Protein cereblon/Platelet-derived growth factor receptor beta (Homo sapiens) (Q96SW2 whole entry, looked up): as the sequence (Q96SW2 whole entry) above

Compound: Cc1nc(Nc2ncc(C(=O)Nc3c(C)cccc3Cl)s2)cc(N2CCN(CCCCC(=O)Nc3cccc4c3C(=O)N(C3CCC(=O)NC3=O)C4=O)CC2)n1 (stereo not drawn)
IC50 [1]: 4.6 nM
DC50 [2]: 10.1 nM

Compound: Cc1nc(Nc2ncc(C(=O)Nc3c(C)cccc3Cl)s2)cc(N2CCN(C(=O)CCOCCOCCOCCOCCOCCNc3cccc4c3C(=O)N(C3CCC(=O)NC3=O)C4=O)CC2)n1 (stereo not drawn)
IC50 [1]: 31.9 nM
DC50 [2]: 10.8 nM

Compound: Cc1nc(Nc2ncc(C(=O)Nc3c(C)cccc3Cl)s2)cc(N2CCN(C(=O)CCOCCOCCNc3cccc4c3C(=O)N(C3CCC(=O)NC3=O)C4=O)CC2)n1 (stereo not drawn)
IC50 [1]: 8.05 nM
DC50 [2]: 17.5 nM
half-life [3]: 37.2 min
Tmax [4]: 4.8 min
Cmax [5]: 1140 ng/mL
AUC(0-t) [6]: 496 ng·h/mL
MRT last [7]: 27 min
Vd [8]: 1.93 L/kg
Vd [9]: 3.59 L/kg
clearance [10]: 67.1 mL/min/kg

Compound: Cc1nc(Nc2ncc(C(=O)Nc3c(C)cccc3Cl)s2)cc(N2CCN(C(=O)CCCNc3cccc4c3C(=O)N(C3CCC(=O)NC3=O)C4=O)CC2)n1 (stereo not drawn)
IC50 [1]: 5.5 nM
DC50 [2]: 7.8 nM

Compound: Cc1nc(Nc2ncc(C(=O)Nc3c(C)cccc3Cl)s2)cc(N2CCN(C(=O)CCCCCCNc3cccc4c3C(=O)N(C3CCC(=O)NC3=O)C4=O)CC2)n1 (stereo not drawn)
IC50 [1]: 1.47 nM
DC50 [2]: 9 nM

Compound: Cc1nc(Nc2ncc(C(=O)Nc3c(C)cccc3Cl)s2)cc(N2CCN(C(=O)CCOCCNc3cccc4c3C(=O)N(C3CCC(=O)NC3=O)C4=O)CC2)n1 (stereo not drawn)
IC50 [1]: 18.4 nM
DC50 [2]: 8.7 nM

Compound: Cc1nc(Nc2ncc(C(=O)Nc3c(C)cccc3Cl)s2)cc(N2CCN(C(=O)CCOCCOCCOCCNc3cccc4c3C(=O)N(C3CCC(=O)NC3=O)C4=O)CC2)n1 (stereo not drawn)
IC50 [1]: 14.8 nM
DC50 [2]: 18.4 nM

Compound: Cc1nc(Nc2ncc(C(=O)Nc3c(C)cccc3Cl)s2)cc(N2CCN(CCSc3cccc4c3C(=O)N(C3CCC(=O)NC3=O)C4=O)CC2)n1 (stereo not drawn)
IC50 [1]: 0.49 nM
DC50 [2]: 0.18 nM
half-life [3]: 254 min
Tmax [4]: 4.8 min
Cmax [5]: 1500 ng/mL
AUC(0-t) [6]: 926 ng·h/mL
MRT last [7]: 120 min
Vd [8]: 5.23 L/kg
Vd [9]: 13 L/kg
clearance [10]: 35.7 mL/min/kg
inhibition [11]: Active
inhibition [12]: Active
inhibition [13]: Active
inhibition [14]: Active
inhibition [15]: Active
inhibition [16]: Active
inhibition [17]: Active
Activity [18]: Active
Activity [19]: Active
Activity [20]: Active
inhibition in vivo at 1 mg/kg [21]: 78.9%
inhibition in vivo at 3 mg/kg [22]: 93.8%
inhibition in vivo at 10 mg/kg [23]: 98.8%
Activity [24]: Non-Toxic
Activity [25]: inactive
Activity [26]: inactive

Now from value to molecule:

IC50 [1]: 0.28 nM
DC50 [2]: 2.7 nM
half-life [3]: 116 min
Tmax [4]: 4.8 min
Cmax [5]: 1450 ng/mL
AUC(0-t) [6]: 1330 ng·h/mL
MRT last [7]: 93 min
Vd [8]: 2.78 L/kg
Vd [9]: 4.02 L/kg
clearance [10]: 24.1 mL/min/kg
Compound: Cc1nc(Nc2ncc(C(=O)Nc3c(C)cccc3Cl)s2)cc(N2CCN(CCCCNc3cccc4c3C(=O)N(C3CCC(=O)NC3=O)C4=O)CC2)n1 (stereo not drawn)

IC50 [1]: 1.03 nM
DC50 [2]: 125 nM
Compound: Cc1nc(Nc2ncc(C(=O)Nc3c(C)cccc3Cl)s2)cc(N2CCN(C(=O)CCCC(=O)Nc3cccc4c3CN(C3CCC(=O)NC3=O)C4=O)CC2)n1 (stereo not drawn)

IC50 [1]: > 10000 nM
Compound: Nc1cccc2c1CN(C1CCC(=O)NC1=O)C2=O (stereo not drawn) [LENALIDOMIDE]

IC50 [1]: 1.22 nM
DC50 [2]: 10 nM
Compound: Cc1nc(Nc2ncc(C(=O)Nc3c(C)cccc3Cl)s2)cc(N2CCN(C(=O)CNc3cccc4c3C(=O)N(C3CCC(=O)NC3=O)C4=O)CC2)n1 (stereo not drawn)
